# The source made the active and inactive calls. The rule behind the calls is not given here.
# Tests used:
# [1] = Inhibition of oligonucleotide [32P]-labelled 5'-AGATTTCTAGGAATTCAA probe binding to STAT5 homodimer in mouse NIH3T3 nuclear extract preincubated for 30 mins followed by MGFe probe addition by EMSA analysis
# MDA-MB-468 [2] = assay: Antiproliferative activity against human MDA-MB-468 cells harbouring STAT3 assessed as reduction in cell viability at upto 10 uM incubated for 72 hrs by CyQuant assay; format: functional, cell-based; conditions: dose microM <=10, time 72.0 hrs
# MDA-MB-231 [3] = assay: Antiproliferative activity against human MDA-MB-231 cells harbouring STAT3 assessed as reduction in cell viability at upto 10 uM incubated for 72 hrs by CyQuant assay; format: functional, cell-based; conditions: dose microM <=10, time 72.0 hrs
# MDA-MB-468 [4] = assay: Antiproliferative activity against human MDA-MB-468 cells harbouring STAT3 assessed as reduction in cell viability incubated for 72 hrs by CyQuant assay; format: functional, cell-based; conditions: MDA-MB-468, 72 h
# [5] = molecular target: Signal transducer and activator of transcription 3 (Mus musculus, UniProt P42227); assay: Inhibition of oligonucleotide [32P]-labelled 5'-AGCITCATTTCCCGTAAATCCCTA probe binding to STAT3 SH2 domain in mouse NIH3T3/v-Src nuclear extract preincubated for 30 mins followed by hSIE probe addition by EMSA analysis; format: subcellular, Nucleus
# MDA-MB-231 [6] = assay: Anticlonogenic activity against human MDA-MB-231 cells assessed as inhibition of colony formation at 0.5 to 1 uM incubated for 4 hrs by crystal violet staining based assay; format: functional, cell-based; conditions: dose 0.5-1 µM
# In short: (§1)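 MDA-MB-231 cells seeded as single-cell cultures (250 cells per well), treated once the next day with compound at 0–1 μM and grown until large colonies were visible. Colonies stained with crystal violet for 4 h and photographed. Three independent determinations.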
# MCF7 [7] = assay: Antiproliferative activity against human MCF7 cells assessed as reduction in cell viability incubated for 72 hrs by CyQuant assay; format: functional, cell-based; conditions: MCF7, 72 h
# MCF-10A = assay: Cytotoxicity against human MCF-10A cells assessed as reduction in cell viability incubated for 72 hrs by CyQuant assay; format: cell-based
# [8] = molecular target: Signal transducer and activator of transcription 3 (Homo sapiens) (UniProt P40763); assay: Inhibition of STAT3 in human MDA-MB-231 cells assessed as inhibition of c-myc expression at 1 to 3 uM incubated for 3 to 24 hrs by immunoblotting analysis; format: cell-based; conditions: dose 1-3 µM, time lower 3.0 hrs, time upper […]
# In short: (§2)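 MDA-MB-231 cells treated with 1 or 3 μM compound for 3–24 h. Equal-protein whole-cell lysates (RIPA) immunoblotted for c-Myc, Bcl-2, VEGF, survivin and tubulin. Control is 0.05% DMSO-treated cells. Two to three independent determinations.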
# [9] = molecular target: Signal transducer and activator of transcription 3 (Homo sapiens) (UniProt P40763); assay: Inhibition of STAT3 in human MDA-MB-231 cells assessed as induction of PARP cleavage at 1 to 3 uM incubated for 3 to 24 hrs by immunoblotting analysis; format: cell-based; conditions: dose 1-3 µM, time lower 3.0 hrs, time upper […]
# In short: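 Equal-protein whole-cell lysates run on SDS-PAGE/Western and probed for full-length and cleaved PARP, pYSTAT3, STAT3 and tubulin. Control is 0.05% DMSO. Two independent determinations.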
# [10] = Drug metabolism of compound in human liver microsomes assessed as hydroxy-acid metabolite formation; format: ADME, Microsome
# [11] = Aqueous solubility of compound in simulated intestinal fluid; format: physicochemical; conditions: simulated gi fluid
# MDA-MB-231 [12] = assay: Anticlonogenic activity against human MDA-MB-231 cells assessed as inhibition of colony formation at 0.5 uM incubated for 4 hrs by crystal violet staining based assay; format: functional, cell-based; in short: as §1
# [13] = Drug metabolism of compound in human liver microsomes assessed as metabolite formation; format: ADME, Microsome
# [14] = molecular target: Signal transducer and activator of transcription 3 (Homo sapiens) (UniProt P40763); assay: Inhibition of STAT3 in human MDA-MB-231 cells assessed as effect on Akt expression at 1 to 3 uM incubated for 3 to 24 hrs by immunoblotting analysis; format: cell-based; conditions: dose 1-3 µM, time lower 3.0 hrs, time upper […]
# In short: (§3)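 MDA-MB-231 cells treated with 1 or 3 μM compound. Whole-cell lysates prepared in RIPA buffer and immunoblotted for EGFR, JAK2, Src, AKT and ERK1/2.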
# [15] = molecular target: Signal transducer and activator of transcription 3 (Homo sapiens) (UniProt P40763); assay: Inhibition of STAT3 in human MDA-MB-231 cells assessed as inhibition of VEGF expression at 1 to 3 uM incubated for 3 to 24 hrs by immunoblotting analysis; format: cell-based; conditions: dose 1-3 µM, time lower 3.0 hrs, time upper […]; in short: as §2
# [16] = Aqueous solubility of compound in simulated gastric fluid; format: physicochemical; conditions: simulated gi fluid
# [17] = molecular target: Signal transducer and activator of transcription 3 (Homo sapiens) (UniProt P40763); assay: Inhibition of STAT3 in human MDA-MB-231 cells assessed as effect on EGFR expression at 1 to 3 uM incubated for 3 to 24 hrs by immunoblotting analysis; format: cell-based; conditions: dose 1-3 µM, time lower 3.0 hrs, time upper […]; in short: as §3
# [18] = molecular target: Signal transducer and activator of transcription 3 (Homo sapiens) (UniProt P40763); assay: Inhibition of STAT3 in human MDA-MB-231 cells assessed as effect on Src expression at 1 to 3 uM incubated for 3 to 24 hrs by immunoblotting analysis; format: cell-based; conditions: dose 1-3 µM, time lower 3.0 hrs, time upper […]; in short: as §3
# [19] = molecular target: Signal transducer and activator of transcription 3 (Homo sapiens) (UniProt P40763); assay: Binding affinity to STAT3 (unknown origin) assessed as change in entropy by isothermal titration calorimetry
# [20] = molecular target: Signal transducer and activator of transcription 3 (Homo sapiens) (UniProt P40763); assay: Inhibition of STAT3 in human MDA-MB-231 cells assessed as effect on JAK2 expression at 1 to 3 uM incubated for 3 to 24 hrs by immunoblotting analysis; format: cell-based; conditions: dose 1-3 µM, time lower 3.0 hrs, time upper […]; in short: as §3
# [21] = molecular target: Signal transducer and activator of transcription 3 (Homo sapiens) (UniProt P40763); assay: Inhibition of STAT3 in human MDA-MB-231 cells assessed as inhibition of survivin expression at 1 to 3 uM incubated for 3 to 24 hrs by immunoblotting analysis; format: cell-based; conditions: dose 1-3 µM, time lower 3.0 hrs, time upper […]; in short: as §2
# [22] = molecular target: Signal transducer and activator of transcription 3 (Homo sapiens) (UniProt P40763); assay: Inhibition of STAT3 in human MDA-MB-231 cells assessed as effect on Erk1/2 expression at 1 to 3 uM incubated for 3 to 24 hrs by immunoblotting analysis; format: cell-based; conditions: dose 1-3 µM, time lower 3.0 hrs, time upper […]; in short: as §3
# [23] = molecular target: Signal transducer and activator of transcription 3 (Homo sapiens) (UniProt P40763); assay: Inhibition of oligonucleotide [32P]-labelled 5'-AGCITCATTTCCCGTAAATCCCTA hSIE probe binding to STAT3 in human MDA-MB-468 cell nuclear extract at 5 uM by EMSA analysis; conditions: time upper […], TDE = time-dependent effect
# [24] = molecular target: Signal transducer and activator of transcription 3 (Homo sapiens) (UniProt P40763); assay: Inhibition of STAT3 in human MDA-MB-231 cells assessed as inhibition of Bcl-2 expression at 1 to 3 uM incubated for 3 to 24 hrs by immunoblotting analysis; format: cell-based; conditions: dose 1-3 µM, time lower 3.0 hrs, time upper […]; in short: as §2
# MDA-MB-231 [25] = assay: Antiproliferative activity against human MDA-MB-231 cells assessed as reduction in cell viability at 2 uM incubated for 24 hrs by Trypan blue exclusion dye based phase contrast microscopic analysis; format: functional
# In short: (§4)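 Cells in 6-well culture, untreated or treated once with 2 μM compound. Harvested every 24 h (up to 96 h) and counted as viable cells by trypan blue exclusion under phase-contrast microscopy. Counts plotted against duration of treatment.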
# MCF7 [26] = assay: Antiproliferative activity against human MCF7 cells assessed as reduction in cell viability at 2 uM incubated for 24 hrs by Trypan blue exclusion dye based phase contrast microscopic analysis; format: functional; in short: as §4
# MDA-MB-231 [27] = assay: Antiproliferative activity against human MDA-MB-231 cells assessed as reduction in cell viability incubated for 72 hrs by CyQuant assay; format: functional, cell-based; conditions: MDA-MB-231, 72 h
# [28] = molecular target: Signal transducer and activator of transcription 3 (Homo sapiens) (UniProt P40763); assay: Inhibition of STAT3 phosphorylation at Y705 residues in human MDA-MB-468 whole cell lysate at 3 uM at 24 hrs by immunoblotting analysis; format: subcellular
# In short: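 MDA-MB-468 cells (DMEM, 10% heat-inactivated FBS) treated with 3 μM compound for 3–24 h or 0.05% DMSO; equal-protein whole-cell RIPA lysates run on SDS-PAGE and immunoblotted for pY705STAT3, total STAT3 and tubulin. Representative of two to three independent determinations.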
# [29] = molecular target: Signal transducer and activator of transcription 3 (Homo sapiens) (UniProt P40763); assay: Binding affinity to STAT3 (unknown origin) assessed as change in enthalpy by isothermal titration calorimetry
# Signal transducer and activator of transcription 3 (Homo sapiens), sequence (P40763 whole entry): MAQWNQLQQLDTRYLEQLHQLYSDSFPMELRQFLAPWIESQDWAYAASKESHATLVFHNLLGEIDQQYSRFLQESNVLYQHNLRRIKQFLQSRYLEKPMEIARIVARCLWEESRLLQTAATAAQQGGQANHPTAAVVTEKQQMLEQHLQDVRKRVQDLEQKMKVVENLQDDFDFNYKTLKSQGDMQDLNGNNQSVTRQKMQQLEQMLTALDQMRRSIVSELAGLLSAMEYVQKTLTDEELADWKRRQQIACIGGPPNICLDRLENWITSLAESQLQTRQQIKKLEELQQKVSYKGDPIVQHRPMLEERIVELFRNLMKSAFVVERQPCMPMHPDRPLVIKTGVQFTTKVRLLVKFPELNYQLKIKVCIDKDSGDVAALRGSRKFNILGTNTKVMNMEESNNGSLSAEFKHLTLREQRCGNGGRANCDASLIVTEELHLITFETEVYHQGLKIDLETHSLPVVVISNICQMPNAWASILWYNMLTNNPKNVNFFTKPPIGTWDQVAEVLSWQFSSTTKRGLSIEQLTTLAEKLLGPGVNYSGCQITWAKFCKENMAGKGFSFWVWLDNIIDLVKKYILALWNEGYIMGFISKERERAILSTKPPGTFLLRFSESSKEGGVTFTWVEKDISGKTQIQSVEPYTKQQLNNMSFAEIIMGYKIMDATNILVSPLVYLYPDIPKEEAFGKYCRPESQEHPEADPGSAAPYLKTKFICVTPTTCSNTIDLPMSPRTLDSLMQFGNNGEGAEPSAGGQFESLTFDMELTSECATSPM
# Signal transducer and activator of transcription 3, sequence (P42227 whole entry, the tested form may be a part): as the sequence (P40763 whole entry) above, with E760D counted along it
structure (smiles),measurement,setting,value
O=C(O)c1ccc(N(Cc2ccc(C3CCCCC3)cc2)C(=O)[C@H]2CCN2S(=O)(=O)c2c(F)c(F)c(F)c(F)c2F)cc1O,IC50,[1],9.3 µM
same,Activity,MDA-MB-468 [2],inactive
same,Activity,MDA-MB-231 [3],inactive
COC(=O)c1ccc(N(Cc2cnc(C3CCCCC3)cn2)C(=O)[C@H]2CCN2S(=O)(=O)c2c(F)c(F)c(F)c(F)c2F)c(F)c1,EC50,MDA-MB-468 [4],1.4 µM
same,IC50,[5],> 10 µM
same,inhibition,MDA-MB-231 [6],Active
same,EC50,MCF7 [7],8.9 µM
same,EC50,MCF-10A,4 µM
O=C1OCc2cc(N(Cc3ccc(C4CCCCC4)cn3)C(=O)[C@H]3CCN3S(=O)(=O)c3c(F)c(F)c(F)c(F)c3F)ccc21,inhibition,[8],Active
same,EC50,MDA-MB-468 [4],1 µM
same,inhibition,[9],Active
same,Drug metabolism,[10],Metabolite_Detected
same,solubility,[11],0.2 mg/mL
same,inhibition,MDA-MB-231 [12],Active
same,Drug metabolism,[13],Metabolite_Detected
same,inhibition,[14],Active
same,inhibition,[15],Active
same,solubility,[16],0.116 mg/mL
same,inhibition,[17],Active
same,EC50,MCF7 [7],4.6 µM
same,inhibition,[18],Active
same,-TdeltaS,[19],-11.9 kJ/mol
same,inhibition,[20],Active
same,inhibition,[21],Active
same,inhibition,[22],Active
same,EC50,MCF-10A,4.6 µM
same,inhibition,[23],Tde
same,inhibition,[24],Active
O=C1NC(=O)c2cc(N(Cc3ccc(C4CCCCC4)cn3)C(=O)[C@H]3CCN3S(=O)(=O)c3c(F)c(F)c(F)c(F)c3F)ccc21,Activity,MDA-MB-231 [25],Active
same,EC50,MDA-MB-468 [4],1.9 µM
same,inhibition,MDA-MB-231 [6],Active
same,EC50,MCF7 [7],7 µM
same,-TdeltaS,[19],-13.6 kJ/mol
same,EC50,MCF-10A,8.1 µM
same,Activity,MCF7 [26],inactive
same,EC50,MDA-MB-231 [27],1.7 µM
same,inhibition,[28],inactive
same,inhibition,[23],Tde
same,deltaH,[29],-20.8 kJ/mol

# Source: ChEMBL document CHEMBL4706639, “Discovery of Novel Azetidine Amides as Potent Small-Molecule STAT3 Inhibitors” (J Med Chem, 2021)
